From ChEMBL document CHEMBL4732057, “Design, synthesis and biological evaluation of second-generation benzoylpiperidine derivatives as reversible monoacylglycerol lipase (MAGL) inhibitors” (Eur J Med Chem, 2021)
pIC50: −log10 of the molar value.

Key:
Monoglyceride lipase = target: T1, Monoglyceride lipase (Homo sapiens, UniProt Q99685); assay: Inhibition of human recombinant MAGL using 4-nitrophenylacetate as substrate incubated for 30 mins by microplate reader assay
T1 sequence (Q99685 whole entry): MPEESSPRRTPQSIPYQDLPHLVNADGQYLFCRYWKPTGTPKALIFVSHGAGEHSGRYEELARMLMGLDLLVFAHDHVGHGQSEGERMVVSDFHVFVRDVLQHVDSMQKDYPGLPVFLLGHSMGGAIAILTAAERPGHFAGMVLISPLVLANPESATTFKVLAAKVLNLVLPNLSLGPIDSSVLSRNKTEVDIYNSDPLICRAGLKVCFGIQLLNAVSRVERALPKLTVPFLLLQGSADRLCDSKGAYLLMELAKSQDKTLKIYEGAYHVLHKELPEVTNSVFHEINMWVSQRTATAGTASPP
Summary of the method: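 Human recombinant MAGL, 11 ng/well, in 10 mM Tris pH 7.2 with 1 mM EDTA and 0.1 mg/mL BSA, at room temperature. 4-NPA 133.3 µM stock added; enzyme added last. Absorbance at 405 nm after 30 min, minus a no-enzyme blank for each concentration. Sigmoidal fit; duplicates of three independent experiments.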

HCT-116 = assay: Antiproliferative activity against human HCT116 cells as reduction in cell growth measured after 96 hrs by Celltiter-glo luminescent assay; assay type: functional, cell-based; conditions: HCT-116, 96 h
Summary of the method: (§1)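 Cell lines kept at 37 °C, 5% CO2; 5 × 10^2 cells per well, compound added the day after seeding at 200 to 0.02 µM. Viability read after 96 h by CellTiter-Glo luminescence. IC50 from logistic dose-response curves, in triplicate; error bars are SD.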

MDA-MB-231 = assay: Antiproliferative activity against human MDA-MB-231 cells as reduction in cell growth measured after 96 hrs by Celltiter-glo luminescent assay; assay type: functional, cell-based; conditions: MDA-MB-231, 96 h; summary of the method: as §1
Caov-3 cell line = assay: Antiproliferative activity against human CAOV3 cells as reduction in cell growth measured after 96 hrs by Celltiter-glo luminescent assay; assay type: functional, cell-based; conditions: Caov-3, 96 h; summary of the method: as §1
OVCAR-3 = assay: Antiproliferative activity against human OVCAR3 cells as reduction in cell growth measured after 96 hrs by Celltiter-glo luminescent assay; assay type: functional, cell-based; conditions: OVCAR-3, 96 h; summary of the method: as §1
SK-OV-3 = assay: Antiproliferative activity against human SKOV3 cells as reduction in cell growth measured after 96 hrs by Celltiter-glo luminescent assay; assay type: functional, cell-based; conditions: SK-OV-3, 96 h; summary of the method: as §1
[1] = Cytotoxicity against cancer-derived human organoids in HGSOC patient assessed as reduction in cell viability up to 100 uM measured after 96 hrs by Celltiter-glo luminescent assay; assay type: functional, Neoplasm; conditions: dose microM <=100
Summary of the method: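 Organoids from three HGSOC patients. Tissue digested with 2 mg/mL collagenase for 30 min, embedded in BME matrix and cultured. Treated at 100 µM, with carboplatin as positive control. Viability read by CellTiter-Glo luminescence.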

[2] = Antiproliferative activity against human PDAC-3 cells assessed as inhibition of cell growth incubated for 72 hrs by SRB assay; assay type: functional, cell-based; conditions: PDAC-3, 72 h
Summary of the method: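 Primary patient-derived PDAC-3 cells, cultured under 20 passages in RPMI-1640 with 10% NBCS. Compounds dissolved in DMSO and tested at 8 concentrations, 156.25 to 20 000 nM. Growth read by sulforhodamine-B assay.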

Row | Structure (SMILES) | pIC50 (Monoglyceride lipase) | also measured
1 | O=C(c1ccc(Sc2ccccc2)cc1)C1CCN(C(=O)c2cccc(O)c2)CC1 | 7.13 | 
2 | O=C(c1ccc(C2CCCCC2)cc1)C1CCN(C(=O)c2cccc(O)c2)CC1 | 6.89 | 
3 | CC(C)c1ccc(C(=O)C2CCN(C(=O)c3cccc(O)n3)CC2)cc1 | < 5.00 | 
4 | CC(C)c1ccc(C(=O)C2CCN(C(=O)c3cc(O)c(F)cc3F)CC2)cc1 | 7.51 | 
5 | O=C(c1ccc(-c2cn(CCCc3ccccc3)nn2)cc1)C1CCN(C(=O)c2cccc(O)c2)CC1 | 5.48 | 
6 | CC(C)c1ccc(C(=O)C2CCN(C(=O)c3cncc(O)c3)CC2)cc1 | 5.70 | 
7 | COc1nn(-c2ccc(NC(=O)OCc3ccccc3)c(C)c2)c(=O)o1 | 6.89 | pIC50 (HCT-116): 4.42; pIC50 (MDA-MB-231): 4.08; pIC50 (Caov-3 cell line): 4.02; pIC50 (OVCAR-3): 4.28; pIC50 (SK-OV-3): 4.48; inhibition (INH) [1]: 50%
8 | O=C(c1ccc(C2CC2)cc1)C1CCN(C(=O)c2cccc(O)c2)CC1 | 6.43 | 
9 | CC(C)c1ccc(C(=O)C2CCN(C(=O)c3cc(O)ccc3[N+](=O)[O-])CC2)cc1 | 5.35 | 
10 | CC(C)c1ccc(C(=O)C2CCN(C(=O)c3cc(O)ccn3)CC2)cc1 | < 5.00 | 
11 | Cc1ccc(O)cc1C(=O)N1CCC(C(=O)c2ccc(C(C)C)cc2)CC1 | 5.64 | 
12 | CC(C)c1ccc(C(=O)C2CCN(C(=O)c3cc(O)ccc3F)CC2)cc1 | 7.09 | 
13 | O=C(c1ccc([S+]([O-])c2ccccc2)cc1)C1CCN(C(=O)c2cccc(O)c2)CC1 (stereo not given) | 5.37 | 
14 | O=C(c1ccc(Cc2ccccc2)cc1)C1CCN(C(=O)c2cccc(O)c2)CC1 | 7.11 | 
15 | O=C(c1ccc(-c2cn(-c3ccccc3)nn2)cc1)C1CCN(C(=O)c2cccc(O)c2)CC1 | 6.00 | 
16 | O=C(c1ccc(Nc2ccccc2)cc1)C1CCN(C(=O)c2cccc(O)c2)CC1 | 6.12 | 
17 | CC(C)c1ccc(C(=O)C2CCN(C(=O)c3cc(O)ccc3C(F)(F)F)CC2)cc1 | 5.09 | 
18 | O=C(c1ccc(Oc2ccccc2)cc1)C1CCN(C(=O)c2cccc(O)c2)CC1 | 6.56 | 
19 | O=C(c1ccc(-c2cn(Cc3ccccc3)nn2)cc1)C1CCN(C(=O)c2cccc(O)c2)CC1 | 5.36 | 
20 | O=C(c1ccc(S(=O)(=O)c2ccccc2)cc1)C1CCN(C(=O)c2cccc(O)c2)CC1 | 5.47 | 
21 | CC(C)c1ccc(C(=O)C2CCN(C(=O)c3ccnc(O)c3)CC2)cc1 | < 5.00 | 
22 | Nc1ccn([C@@H]2O[C@H](CO)[C@@H](O)C2(F)F)c(=O)n1 [GEMCITABINE] |  | pIC50 [2]: 8.26
23 | CC(C)c1ccc(C(=O)C2CCN(C(=O)c3cccc(O)c3)CC2)cc1 | 6.85 | 
24 | CC(C)c1ccc(C(=O)C2CCN(C(=O)c3cc(O)ccc3N)CC2)cc1 | < 5.00 | 
